Compounds with a hit are over-represented: about 3.4% of the library has one in this group of screens.
ERAP1 HTS inh – human ERAP1 aminopeptidase inhibitors, primary screen, biochemical, single point, plate reader; inhibition, % at 10.7 µM; AID 652197, 2013; recombinant ERAP1, Leu-AMC fluorescence, 60 min; actives 0.15% (n = 340,000); Endoplasmic reticulum aminopeptidase 1 (Homo sapiens), Q9NZ08;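 active = mean replicate inhibition of at least 30%, or all replicates individually reaching that 30% level; inactive = mean below 30% and not every replicate reaching it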;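 note: 0% = neutral control wells and 100% = L-leucinethiol positive control wells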
E-selectin induc – E-selectin induction in HUVECs, primary screen, imaging, HUVEC, immunofluorescence imaging, single point; P16581; normalized: neutral wells 0, TNF-alpha wells 100; activation, % at 7.58 µM; actives 0.37% (n = 260,000);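 active = mean E-selectin-positive cell signal at least 10% of the positive control, reached in at least 60% of replicates, without over 20% cell loss; inconclusive = no rule given, readout overlaps actives, possibly toxicity-flagged; inactive = the rest, including those meeting only one limit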
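Read-out basis: % PE-positive cells; Test system: HUVEC primary endothelial cells; Technique: immunofluorescence imaging; Dosing: single-point compound dose.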
S100A4 MyoIIA – inhibitors of S100A4-myosin IIA peptide binding, primary screen, biochemical, fluorescence polarization, TAMRA-MyoIIA peptide; Protein S100-A4 (Homo sapiens), P26447; actives 0.14% (n = 360,000); inhibition, % at 10.7 µM;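 active = mean inhibition of at least 70% across replicates, with every replicate also reaching that level; inconclusive = mean inhibition reaches 70% but some replicates fall short; inactive = mean inhibition below 70%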
Target sequence (P26447 whole entry, looked up): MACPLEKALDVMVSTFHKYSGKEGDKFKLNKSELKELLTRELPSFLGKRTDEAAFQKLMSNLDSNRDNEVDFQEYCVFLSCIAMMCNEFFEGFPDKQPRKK
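Material: human S100A4 monomer with TAMRA-labelled myosin IIA peptide; buffer or medium: HEPES pH 7.2 with CaCl2, KCl, NaCl, DTT, Triton; compound dosing: one concentration per compound; schedule: 5 min incubation before reading; benchmarks: neutral control DMSO, positive control TFP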
Ecoli rRNA inh – reduced GFP signal of wild-type E. coli, primary screen, bacterial rRNA inhibitor project, GFP/RFP fluorescence, OD600, single point; E. coli WT GFP vs humanized-ribosome RFP mutants, 24 h; hits give low values; DMSO median 0, no signal -100; GFP signal change (wild-type ribosome), % (no concentration beside the values); actives 1.6% (n = 350,000); AID 720706, 2013;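 active = significant combined selectivity score with lowered wild-type GFP, culture density cut under 30%, mutant RFP and density less affected; inactive = any of these conditions unmet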
SIRT5 inh – SIRT5 desuccinylase inhibitors, primary screen, biochemical, fluorescence imaging, single point, set 5 | NAD-dependent protein deacylase sirtuin-5, mitochondrial (Homo sapiens), Q9NXA8 | Purified SirT5, succinyl-peptide AMC, trypsin-coupled fluorescence | inhibition, % at 15 µM | actives 1.1% (n = 330,000); in the data active = inhibition above about 15%; inconclusive = no clear call, values can overlap the other calls
Target sequence (Q9NXA8 whole entry, looked up): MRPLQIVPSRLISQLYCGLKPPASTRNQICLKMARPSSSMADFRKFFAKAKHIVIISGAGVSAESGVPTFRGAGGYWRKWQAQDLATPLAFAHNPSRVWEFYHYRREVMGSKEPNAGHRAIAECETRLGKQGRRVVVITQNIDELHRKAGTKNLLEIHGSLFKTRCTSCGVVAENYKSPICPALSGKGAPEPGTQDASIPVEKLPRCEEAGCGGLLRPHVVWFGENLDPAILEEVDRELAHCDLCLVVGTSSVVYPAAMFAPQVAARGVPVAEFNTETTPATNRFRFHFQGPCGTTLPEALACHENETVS
AF4-AF9 inh – inhibitors of AF4 peptide binding to AF9, primary screen, biochemical, AlphaScreen, biotin-AF4 peptide, FLAG-AF9, single point | inhibition, % at 10 µM | actives 0.47% (n = 350,000);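 active = every replicate reaching a set inhibition limit, whatever the replicate mean, cut at about 25% in these data; inconclusive = mean inhibition reaches that limit but some replicates miss it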;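 note: 0% = plate neutral control median and 100% = total signal loss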
AID977621 – growth inhibition of wild-type GFP E. coli, dose response, H69 mutant RFP, cherry-pick; shares compounds with Ecoli rRNA inh; E. coli wild-type GFP strain growth, fluorescence, 24 h; activity change, negative = inhibition at 50 µM; 1,900 tested, under 10 active; AID 977621, 2014;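 active = Wild-type ribosome reporter drop at least double the humanized mutant ribosome reporter drop, growth loss under a set limit; inconclusive = no clear call, values can overlap the other calls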;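 note: wild-type GFP and H69 mutant RFP strains grown together 50/50 in each well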
AID977628 – E. coli growth inhibition, wild-type GFP versus h24 humanized RFP strain, dose response, h24 mutant RFP vs wild-type GFP, cherry-pick | shares compounds with Ecoli rRNA inh | E. coli WT GFP strain growth, fluorescence, 24 h | activity change, negative = inhibition at 50 µM | 1,900 tested, under 10 active | AID 977628, 2014;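 active = compound lowering the normal-ribosome reporter at least twice as much as the humanized-ribosome reporter, growth loss under a set limit; inconclusive = no clear call, values can overlap the other calls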;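 note: wild-type GFP and h24 humanized RFP strains co-cultured 1 to 1 per well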
* = called active by the depositor; u = inconclusive; x = not tested or not shown.

SMILES	ERAP1 HTS inh	E-selectin induc	S100A4 MyoIIA	Ecoli rRNA inh	SIRT5 inh	AF4-AF9 inh	AID977621	AID977628
Clc1cccc(OCc2nc(-c3ccncc3)n[nH]2)c1	-1.4	x	-1.1	-22.1*	0.2	-0.7	-1.11	x
S=C(NCCc1ccccc1)N/N=C/c1cccs1	-1.8	x	1.3	x	-3.2	2.5	x	x
O=c1c2cc(Br)ccc2[nH]c(=S)n1Cc1ccccc1	-1.2	0.1	-0.6	-36.3*	11.8	-1.1	-6.18	x
CC1(C(=O)NS(=O)(=O)c2cccc(Cl)c2)CCN1C(=O)C1(c2ccc(Cl)cc2)CCC1 (centres undefined)	8.6	0.0	-16.2	-15.8*	0.4	-3.4	-15	x
O=C(O)c1ccccc1NC(=O)C(c1ccccc1)c1ccccc1	0.4	0.4	-1.2	-30.4*	-2.9	-2.1	-14	-11.7
CN1c2ccc(C#Cc3cccnc3)cc2[C@@H]2[C@@H](CCN2C(=O)c2cccc(F)c2)[C@H]1CO	x	-0.2	x	-38.5*	x	x	2.55	x
O=C(c1ccccc1)c1ccc2nc(-c3ccc(NC(=O)c4ccccc4Br)cc3)[nH]c2c1	1.7	x	8.4	-17.1*	x	x	x	-13
C[C@@H]1CCCCO[C@H](CN(C)C(=O)C2CCCCC2)[C@H](C)CN([C@H](C)CO)C(=O)c2cc(NS(C)(=O)=O)ccc2O1	-1.0	0.3	8.6	-2.3	0.5	2.3	x	x
O=C(CSc1ccc(Br)cc1)N1CCN(S(=O)(=O)c2ccccc2)CC1	2.5	-0.1	-8.5	-23.8	2.0	0.3	x	x
COC(=O)C[C@H]1C[C@H]2c3cc(NC(=O)Nc4ccc(OC)cc4)ccc3O[C@H]2[C@@H](CO)O1	x	x	x	-0.1	x	x	x	x
Cc1cc(C(C)(C)C)oc1C(=O)N(CC(=O)NC1CCCC1)c1c(C)cccc1C	-0.8	x	3.3	-25.4*	-1.4	-14.4	x	-15.1
CSc1ccc(CN(C)C(=O)C(c2ccccc2)c2ccccc2)cc1	-3.1	x	-4.0	-20.6*	-4.4	-1.0	-10.7	u
NS(=O)(=O)c1cc(C(=O)OCC(=O)Nc2ccccc2[N+](=O)[O-])ccc1Cl	-0.4	0.0	1.1	-19.7*	-2.5	-0.5	x	-10.7
C[C@@H]1NS(=O)(=O)c2c(F)cccc2O[C@@H]1c1ccccc1	x	-0.5	-3.0	-21.8*	x	-4.1	x	u
COCC(=O)N1CCC2(CC1)CN(C(=O)c1ccccn1)[C@@H](CO)c1c2c2ccc(OC)cc2n1C	-3.7	0.2	2.1	3.2	-0.1	-0.3	x	x
C[C@@H]1CCCCO[C@H](CN(C)C(=O)CCCN(C)C)[C@H](C)CN([C@H](C)CO)C(=O)c2cc(NC(=O)Nc3cccc4ccccc34)ccc2O1	1.0	0.3	22.7	2.0	4.6	-2.1	x	u
Cc1cc(C)c2c(CN3CCCC3)cc(=O)oc2c1	-0.3	0.0	2.0	-0.4	-1.0	-0.2	x	x
Cc1noc(C)c1NC(=O)Nc1ccc2c(c1)C(=O)N([C@H](C)CO)C[C@@H](C)[C@H](CN(C)S(C)(=O)=O)OCCCC[C@@H](C)O2	-0.5	-0.1	15.5	2.6	2.9	-1.4	x	x
CC(=O)Nc1ccc(OCc2nnc(-c3ccccc3)o2)cc1	0.6	0.0	-4.3	-22.8*	-0.3	3.0	u	-17.3
O=C(COC(=O)c1ccccc1O)NCCC1=CCCCC1	3.4	x	4.5	-21.8*	1.5	-1.5	-13.6	u
COc1ccc(-c2noc(CCCC(=O)NC3CCCCC3)n2)cc1OC	-4.6	-0.2	-1.5	3.6	-4.0	0.8	x	x
Cc1ccc(S(=O)(=O)Nc2ccc3c(c2)CC(=O)N([C@@H](C)CO)C[C@H](C)[C@H](CN(C)C(=O)NC(C)C)O3)cc1	-1.5	0.1	2.9	1.5	-2.0	-0.7	x	x
Cc1onc(-c2ccccc2)c1C(=O)Oc1ccccc1	0.7	3.4	-8.2	-28.8*	-1.4	-0.2	-3.33	-2.95
COc1ccc(C2=Nc3ccccc3NC(=O)C2N(CCCn2ccnc2)C(=O)c2cccc(S(C)(=O)=O)c2)cc1 (centres undefined)	-2.3	-0.1	8.1	6.3	-1.7	3.9	x	x
CCN(c1ccccc1)S(=O)(=O)c1cccc(C(=O)NCC(c2cccs2)N(C)C)c1 (centres undefined)	2.3	3.0	-0.2	-23.6*	-1.6	3.9	x	u
SMILES	ERAP1 HTS inh	E-selectin induc	S100A4 MyoIIA	Ecoli rRNA inh	SIRT5 inh	AF4-AF9 inh	AID977621	AID977628
Cc1nc(SCC(=O)Nc2ccc3c(c2)OCCO3)nc(C)c1C	-1.7	0.7	-9.6	-18.0*	-3.6	-9.2	-16.4	x
Cc1onc(-c2ccccc2Cl)c1C(=O)N1CCN(Cc2ccc3c(c2)OCO3)CC1	5.2	x	-0.3	-19.9*	-1.1	5.1	7.08	-9.43
Cc1cccc(-c2nsc(SCC(=O)NCC3CCCO3)n2)c1 (centres undefined)	-1.6	-0.2	38.3	-21.9*	-3.4	-1.3	-3.06	1.95
CCOC(=O)c1ccc(NC(=O)C(C)Sc2nc(O)c(-c3ccccc3)c(=O)[nH]2)cc1 (centres undefined)	3.6	x	-0.1	1.2	-1.0	-1.7	x	x
O=S(=O)(c1cccs1)N1CCCCN2[C@H](CO)[C@H](c3ccc(Br)cc3)[C@H]2C1	-2.8	-0.3	-15.7	-2.5	-0.9	2.1	x	x
CCC(=O)Nc1ccc2c(c1)OC[C@H](C)N(C(C)=O)C[C@@H](C)[C@@H](OC)CN(C)C2=O	-0.9	0.1	-2.7	2.2	-3.1	-0.5	x	x
O=C(NCCc1ccccn1)c1cccc(S(=O)(=O)N2CCc3ccccc32)c1	2.8	x	17.6	-18.1*	-0.4	0.5	x	u
Cc1ccc2cc(CN(Cc3ccccc3)Cc3nnnn3C3CCCC3)c(=O)[nH]c2c1	8.9	x	9.4	-26.2	-1.6	-5.6	x	x

Screens from PubChem.
